Test results from ChEMBL document CHEMBL1129648, “Synthesis and selective coronary vasodilatory activity of 3,4-dihydro-2,2-bis(methoxymethyl)-2H-1-benzopyran-3-ol derivatives: novel potassium channel openers” (J Med Chem, 1996).

Legend:
Sus scrofa = organism: Sus scrofa; experiment: Vasorelaxant effect on KCl-Induced contraction of porcine coronary artery; type: functional
Rattus norvegicus = organism: Rattus norvegicus; experiment: Vasorelaxant effect on KCl-Induced contraction of rat aorta; type: functional
How it was run: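 Isolated strips in Krebs-Henseleit solution, 37 °C, gassed with 95% O2/5% CO2, under 1 g resting load; isometric tension recorded. Strips contracted with 30 or 40 mM KCl. Cumulative concentration-relaxation curves; mean IC50 taken as concentration giving 50% relaxation of the KCl-induced contraction.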

[1] = Vasorelaxant effect on KCl-Induced contraction of porcine coronary artery vs rat aorta; type: functional
How it was run: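 Isolated porcine coronary artery and rat aortic strips in organ bath, Krebs-Henseleit solution, 37 °C, gassed 95% O2/5% CO2; isometric tension under 1 g resting load. Strips contracted with 30 or 40 mM KCl. Mean IC50 (50% relaxation of KCl-induced contraction) from concentration-relaxation curves in each tissue.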

Canis familiaris = experiment: Dose causing a 50% increase of coronary blood flow in anesthetized dogs relative to the flow increase caused by injection of 1 microg of nifedipine (100%) after intracoronary administration.; type: functional, Canis lupus familiaris, Coronary artery
How it was run: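 Anesthetized dogs; compound dissolved in 30% DMF, diluted with saline, injected into the coronary artery. Perfusion pressure and systemic blood pressure measured by pressure transducers.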

[2] = Ratio of vasorelaxant effect on KCl-Induced contraction of rat aorta to that of porcine coronary artery; type: functional

SMILES	ED50 (Canis familiaris)	other results
COC(=O)C1=C(C)NC(C)=C(C(=O)OC)C1c1ccccc1[N+](=O)[O-] [NIFEDIPINE]		IC50 (Sus scrofa): 3.6 nM; IC50 (Rattus norvegicus): 3.6 nM; Ratio [1]: 1
COCC1(COC)Oc2ccc(C#N)cc2[C@@H](Nc2ccc(=O)n(CC(=O)OC)n2)[C@@H]1O	17 µg	
COCC1(COC)Oc2ccc([N+](=O)[O-])cc2[C@@H](N=C(NC#N)c2cccnc2)[C@@H]1O	4.4 µg	
COCC1(COC)Oc2ccc(C#N)cc2[C@@H](N=C(NC#N)c2ccccc2)[C@@H]1O	5.4 µg	
COCC1(COC)Oc2ccc(C#N)cc2[C@@H](Nc2ccc(=O)n(CCSC)n2)[C@@H]1O	3.3 µg	
COCC1(COC)Oc2ccc(C#N)cc2[C@@H](N=C(NC#N)c2cccnc2)[C@@H]1O	14 µg	
COCC1(COC)Oc2ccc([N+](=O)[O-])cc2[C@@H](Nc2ccc(=O)n(C)n2)[C@@H]1O	1.1 µg	
COCC1(COC)Oc2ccc(C#N)cc2[C@@H](Nc2ccc(=O)n(C(C)C)n2)[C@@H]1O	1.3 µg	
COCC1(COC)Oc2ccc(C#N)cc2[C@@H](Nc2ccc(=O)n(C)n2)[C@@H]1O	0.58 µg	IC50 (Rattus norvegicus): 300 nM; Ratio [2]: 2.73
COCC1(COC)Oc2ccc(C#N)cc2[C@@H](N=C(C)NC#N)[C@@H]1O	6 µg	
CC1(C)Oc2ccc(C#N)cc2[C@@H](N2CCCC2=O)[C@@H]1O [LEVCROMAKALIM]		IC50 (Sus scrofa): 360 nM; IC50 (Rattus norvegicus): 290 nM; Ratio [1]: 0.81
COCC1(COC)Oc2ccc(C#N)cc2[C@@H](Nc2ccc(=O)n(CC3CC3)n2)[C@@H]1O	1.5 µg	
COCC1(C)Oc2ccc(C#N)cc2[C@@H](N=C(NC#N)c2cccnc2)[C@@H]1O (stereo partly drawn)	17 µg	
COCC1(COC)Oc2ccc(Br)cc2[C@@H](Nc2ccc(=O)n(C)n2)[C@@H]1O	2.3 µg	
COCC1(COC)Oc2ccc(C#N)cc2[C@@H](Nc2ccc(=S)n(C)n2)[C@@H]1O	24 µg	
CCn1nc(N[C@@H]2c3cc(C#N)ccc3OC(COC)(COC)[C@H]2O)ccc1=O	0.57 µg	
COCC1(COC)Oc2ccc(C#N)cc2[C@@H](Nc2ccc(=O)n(CC(=O)O)n2)[C@@H]1O	>30 µg	
CC1(C)Oc2ccc(C#N)cc2[C@@H](N=C(NC#N)c2cccnc2)[C@@H]1O	1.3 µg	
COCC1(COC)Oc2ccc(C#N)cc2[C@@H](NC(=O)c2cccnc2)[C@@H]1O	14 µg	
COCC1(COC)Oc2ccc(C#N)cc2[C@@H](Nc2ccc(=O)n(CC(F)(F)F)n2)[C@@H]1O	6.4 µg	

SMILES	ED50 (Canis familiaris)	other results
O=C(NCCO[N+](=O)[O-])c1cccnc1 [NICORANDIL]		IC50 (Sus scrofa): 3200 nM; IC50 (Rattus norvegicus): 13000 nM; Ratio [2]: 4.06
COCC1(COC)Oc2ccc(C#N)cc2[C@@H](Nc2ccc(=O)n(Cc3ccccc3)n2)[C@@H]1O	28 µg	
N#CNC(=N[C@@H]1c2cc(C#N)ccc2OC2(COCOC2)[C@H]1O)c1cccnc1	>30 µg	
CCCn1nc(N[C@@H]2c3cc(C#N)ccc3OC(COC)(COC)[C@H]2O)ccc1=O	1.5 µg	
CCCC1(C)Oc2ccc(C#N)cc2[C@@H](N=C(NC#N)c2cccnc2)[C@@H]1O (stereo partly drawn)	20 µg	
CCCCCCCn1nc(N[C@@H]2c3cc(C#N)ccc3OC(COC)(COC)[C@H]2O)ccc1=O	13 µg	
COCCn1nc(N[C@@H]2c3cc(C#N)ccc3OC(COC)(COC)[C@H]2O)ccc1=O	4.1 µg	
COCC1(COC)Oc2ccc(C#N)cc2[C@@H](Nc2ccc(=O)n(-c3ccc([N+](=O)[O-])cc3)n2)[C@@H]1O	>30 µg	
COCC1(COC)Oc2ccc(C#N)cc2[C@@H](Nc2ccc(=O)n(CC[N+](=O)[O-])n2)[C@@H]1O	1.6 µg	
COCC1(COC)Oc2ccc(C#N)cc2[C@@H](N=C(NC#N)Nc2ccccc2)[C@@H]1O	>30 µg	
COCC1(COC)Oc2ccc(C#N)cc2[C@@H](Nc2ccc(O)nn2)[C@@H]1O	6.2 µg	
COCC1(COC)Oc2ccc(C#N)cc2[C@@H](Nc2ccc(=O)n(CCF)n2)[C@@H]1O	1.8 µg	
COCC1(COC)Oc2ccc(C#N)cc2[C@@H](Oc2ccc(=O)n(C)n2)[C@@H]1O	6.4 µg	
CC1(COc2ccccc2)Oc2ccc(C#N)cc2[C@@H](N=C(NC#N)c2cccnc2)[C@@H]1O (stereo partly drawn)	>30 µg	
CCOCC1(COCC)Oc2ccc(C#N)cc2[C@@H](N=C(NC#N)c2cccnc2)[C@@H]1O	>30 µg	
COCC1(COC)Oc2ccc(C#N)cc2[C@@H](NC(=O)Nc2ccccc2)[C@@H]1O	>30 µg	
COCC1(COC)Oc2ccc(C#N)cc2[C@@H](Nc2ccc(=O)n(CC#N)n2)[C@@H]1O	5 µg	
COCC1(COC)Oc2ccc(Br)cc2[C@@H](N=C(NC#N)c2cccnc2)[C@@H]1O	20 µg	
C=CCn1nc(N[C@@H]2c3cc(C#N)ccc3OC(COC)(COC)[C@H]2O)ccc1=O	1.2 µg	
COCC1(COC)Oc2ccc(C#N)cc2[C@@H](Nc2ccc(=O)n(CCC(=O)OC)n2)[C@@H]1O	2.3 µg	
